From ChEMBL document CHEMBL5661979, “Pharmacological inhibition of BMK1 suppresses tumor growth through promyelocytic leukemia protein” (Cancer Cell, 2010)
Activity calls are given as the source filed them. The calls are words filed in the database; no cut-off is given here.

Columns and labels:
[1] = biological target: Mitogen-activated protein kinase; ERK1/ERK2 (Homo sapiens) (UniProt P27361+P28482); assay: Inhibition of ERK1/2 in human HeLa cells assessed as reduction in EGF-induced ERK1/2 phosphorylation level at T202/Y204 residue at 1 to 5 uM pre incubated for 1 hr followed by EGF stimulation and measured after 17 mins by Western blot analysis; assay type: cell-based; conditions: dose 1-5 µM, time 77.0 min
[2] = Volume of distribution at steady state in Sprague-Dawley rat at 1 mg/kg, iv measured up to 8 hrs by LC-MS/MS analysis; assay type: ADME, organism-based; conditions: in vivo, read-out: Vdss
[3] = Tmax in Sprague-Dawley rat at 2 mg/kg, po measured up to 8 hrs by LC-MS/MS analysis; assay type: ADME, organism-based; conditions: in vivo
[4] = biological target: Mitogen-activated protein kinase kinase kinase 7 (Homo sapiens, UniProt O43318); assay: Inhibition of TAK1 in human HeLa cells lysate pre incubated for 15 mins followed by ATP acyl phosphate probe addition and measured after 10 mins by LC-MS/MS analysis; assay type: subcellular
Chain of Mitogen-activated protein kinase kinase kinase 7 (O43318 whole entry): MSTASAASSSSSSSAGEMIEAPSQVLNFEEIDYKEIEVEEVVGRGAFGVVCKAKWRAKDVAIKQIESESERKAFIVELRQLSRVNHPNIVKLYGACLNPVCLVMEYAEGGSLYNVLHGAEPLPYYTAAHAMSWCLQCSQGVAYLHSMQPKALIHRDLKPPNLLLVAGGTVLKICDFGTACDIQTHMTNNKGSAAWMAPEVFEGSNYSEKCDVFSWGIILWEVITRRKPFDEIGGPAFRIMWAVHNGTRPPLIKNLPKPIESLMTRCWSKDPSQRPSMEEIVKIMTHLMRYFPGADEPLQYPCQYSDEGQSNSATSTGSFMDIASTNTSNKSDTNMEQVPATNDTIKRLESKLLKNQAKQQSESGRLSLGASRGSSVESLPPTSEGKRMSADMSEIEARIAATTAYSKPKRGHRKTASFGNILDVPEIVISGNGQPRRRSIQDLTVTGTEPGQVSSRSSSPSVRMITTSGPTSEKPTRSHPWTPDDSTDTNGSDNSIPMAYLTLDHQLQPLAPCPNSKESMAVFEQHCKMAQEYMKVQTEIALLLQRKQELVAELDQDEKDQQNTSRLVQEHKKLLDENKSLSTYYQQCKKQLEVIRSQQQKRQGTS

[5] = biological target: Tyrosine-protein kinase CSK (Homo sapiens, UniProt P41240); assay: Inhibition of CSK in human HeLa cells lysate at 10 uM pre incubated for 15 mins followed by ATP acyl phosphate probe addition and measured after 10 mins by LC-MS/MS analysis relative to control; assay type: subcellular; conditions: time 25.0 min
Chain of Tyrosine-protein kinase CSK (P41240 2-450 limits assumed): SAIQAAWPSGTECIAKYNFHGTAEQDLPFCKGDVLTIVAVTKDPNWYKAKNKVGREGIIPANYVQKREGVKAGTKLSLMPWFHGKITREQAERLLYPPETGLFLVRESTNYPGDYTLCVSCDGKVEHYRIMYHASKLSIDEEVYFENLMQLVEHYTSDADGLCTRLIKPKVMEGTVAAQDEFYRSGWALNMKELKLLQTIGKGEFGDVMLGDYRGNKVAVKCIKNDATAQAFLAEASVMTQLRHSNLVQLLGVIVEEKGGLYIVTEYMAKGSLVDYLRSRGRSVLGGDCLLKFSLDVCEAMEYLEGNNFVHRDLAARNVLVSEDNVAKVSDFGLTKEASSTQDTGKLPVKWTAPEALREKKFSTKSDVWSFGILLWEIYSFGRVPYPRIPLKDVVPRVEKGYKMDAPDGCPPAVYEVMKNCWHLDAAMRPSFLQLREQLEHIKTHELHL

Lewis lung carcinoma = assay: Antitumor activity against mouse LL2 cells allografted in C57Bl/6 mouse assessed as decrease in BrdU incorporation in cell nuclei in tumor at 50 mg/kg, ip by fluorescence microscopic analysis; assay type: functional, organism-based
Procedure, shortened: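 HeLa or LL/2 tumor sections from treated and control xenograft mice were stained with anti-BrdU antibody and DAPI and imaged by fluorescence microscopy. n = 6 mice, 9 slices.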

[6] = biological target: Phosphatidylinositol 4-phosphate 3-kinase C2 domain-containing subunit beta (Homo sapiens, UniProt O00750); assay: Inhibition of PIK3C2B in human HeLa cells lysate at 10 uM pre incubated for 15 mins followed by ATP acyl phosphate probe addition and measured after 10 mins by LC-MS/MS analysis relative to control; assay type: subcellular; conditions: time 25.0 min
Chain of Phosphatidylinositol 4-phosphate 3-kinase C2 domain-containing subunit beta (O00750 whole entry, the tested form may be a part): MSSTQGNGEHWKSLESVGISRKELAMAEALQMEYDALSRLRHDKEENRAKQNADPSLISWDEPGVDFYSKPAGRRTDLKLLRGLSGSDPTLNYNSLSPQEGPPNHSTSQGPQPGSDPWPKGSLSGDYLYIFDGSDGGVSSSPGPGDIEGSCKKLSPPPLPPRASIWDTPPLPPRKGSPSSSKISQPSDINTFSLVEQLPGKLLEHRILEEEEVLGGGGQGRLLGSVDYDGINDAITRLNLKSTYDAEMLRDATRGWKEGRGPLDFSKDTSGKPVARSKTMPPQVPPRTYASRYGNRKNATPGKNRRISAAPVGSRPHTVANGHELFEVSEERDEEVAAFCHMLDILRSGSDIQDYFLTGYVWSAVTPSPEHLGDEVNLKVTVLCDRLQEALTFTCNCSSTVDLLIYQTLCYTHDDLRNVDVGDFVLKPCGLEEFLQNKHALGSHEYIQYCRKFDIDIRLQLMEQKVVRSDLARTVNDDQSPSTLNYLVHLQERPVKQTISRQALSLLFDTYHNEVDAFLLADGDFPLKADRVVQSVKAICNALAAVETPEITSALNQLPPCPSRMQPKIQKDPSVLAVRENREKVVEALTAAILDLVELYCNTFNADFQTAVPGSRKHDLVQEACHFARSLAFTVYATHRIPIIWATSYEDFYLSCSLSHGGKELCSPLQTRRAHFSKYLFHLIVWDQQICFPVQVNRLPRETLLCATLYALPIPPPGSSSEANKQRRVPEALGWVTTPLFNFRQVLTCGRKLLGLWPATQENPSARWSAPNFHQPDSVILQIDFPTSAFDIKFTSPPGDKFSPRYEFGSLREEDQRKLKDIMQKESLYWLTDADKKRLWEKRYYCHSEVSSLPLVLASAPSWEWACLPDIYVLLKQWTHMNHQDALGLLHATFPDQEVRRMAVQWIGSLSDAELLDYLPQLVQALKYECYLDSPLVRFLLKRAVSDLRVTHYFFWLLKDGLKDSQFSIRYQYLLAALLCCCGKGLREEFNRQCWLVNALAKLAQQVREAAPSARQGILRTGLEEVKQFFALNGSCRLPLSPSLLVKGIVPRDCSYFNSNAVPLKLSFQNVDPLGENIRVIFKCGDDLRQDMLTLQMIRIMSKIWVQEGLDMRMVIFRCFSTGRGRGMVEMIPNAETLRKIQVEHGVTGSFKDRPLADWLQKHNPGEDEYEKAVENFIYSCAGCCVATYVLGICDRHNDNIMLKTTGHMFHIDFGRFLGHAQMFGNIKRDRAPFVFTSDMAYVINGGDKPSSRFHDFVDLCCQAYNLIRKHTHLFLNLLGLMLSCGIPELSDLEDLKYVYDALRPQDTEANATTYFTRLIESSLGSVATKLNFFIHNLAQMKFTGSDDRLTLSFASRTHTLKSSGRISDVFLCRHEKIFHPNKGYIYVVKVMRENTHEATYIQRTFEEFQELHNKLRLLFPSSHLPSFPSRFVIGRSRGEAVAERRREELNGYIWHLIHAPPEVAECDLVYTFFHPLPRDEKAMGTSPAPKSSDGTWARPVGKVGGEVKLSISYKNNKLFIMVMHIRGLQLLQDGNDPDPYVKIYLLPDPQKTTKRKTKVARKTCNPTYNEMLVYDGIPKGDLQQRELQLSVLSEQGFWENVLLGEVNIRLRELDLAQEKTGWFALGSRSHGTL

[7] = biological target: Cyclin-dependent kinase 11B (Homo sapiens, UniProt P21127); assay: Inhibition of PITSLRE in human HeLa cells lysate pre incubated for 15 mins followed by ATP acyl phosphate probe addition and measured after 10 mins by LC-MS/MS analysis; assay type: subcellular
[8] = biological target: Serine/threonine-protein kinase Nek8 (Homo sapiens, UniProt Q86SG6); assay: Inhibition of NEK8 in human HeLa cells lysate pre incubated for 15 mins followed by ADP acyl phosphate probe addition and measured after 10 mins by LC-MS/MS analysis; assay type: subcellular
Chain of Serine/threonine-protein kinase Nek8 (Q86SG6 whole entry): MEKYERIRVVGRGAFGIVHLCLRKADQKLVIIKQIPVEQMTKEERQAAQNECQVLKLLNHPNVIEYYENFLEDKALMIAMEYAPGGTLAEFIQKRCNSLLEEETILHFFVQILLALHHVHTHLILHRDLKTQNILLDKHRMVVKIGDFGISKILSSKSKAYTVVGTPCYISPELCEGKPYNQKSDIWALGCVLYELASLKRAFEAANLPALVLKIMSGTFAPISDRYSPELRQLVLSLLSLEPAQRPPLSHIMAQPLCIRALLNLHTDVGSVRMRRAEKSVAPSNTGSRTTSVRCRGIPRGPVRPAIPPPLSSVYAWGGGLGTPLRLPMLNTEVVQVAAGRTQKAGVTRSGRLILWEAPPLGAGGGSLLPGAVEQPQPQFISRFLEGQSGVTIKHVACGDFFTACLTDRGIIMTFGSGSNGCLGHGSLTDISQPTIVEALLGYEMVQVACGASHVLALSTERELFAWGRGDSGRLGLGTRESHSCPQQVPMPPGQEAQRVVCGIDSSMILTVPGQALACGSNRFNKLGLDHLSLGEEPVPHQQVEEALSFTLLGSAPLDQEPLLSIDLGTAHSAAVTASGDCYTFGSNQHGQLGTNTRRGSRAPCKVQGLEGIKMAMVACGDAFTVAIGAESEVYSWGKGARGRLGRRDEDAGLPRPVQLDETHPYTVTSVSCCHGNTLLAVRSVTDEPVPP

[9] = biological target: Mitogen-activated protein kinase 4 (Homo sapiens, UniProt P31152); assay: Inhibition of ERK4 in human HeLa cells lysate at 50 uM pre incubated for 15 mins followed by ATP acyl phosphate probe addition and measured after 10 mins by LC-MS/MS analysis relative to control; assay type: subcellular; conditions: time 25.0 min
Chain of Mitogen-activated protein kinase 4 (P31152 whole entry, canonical isoform): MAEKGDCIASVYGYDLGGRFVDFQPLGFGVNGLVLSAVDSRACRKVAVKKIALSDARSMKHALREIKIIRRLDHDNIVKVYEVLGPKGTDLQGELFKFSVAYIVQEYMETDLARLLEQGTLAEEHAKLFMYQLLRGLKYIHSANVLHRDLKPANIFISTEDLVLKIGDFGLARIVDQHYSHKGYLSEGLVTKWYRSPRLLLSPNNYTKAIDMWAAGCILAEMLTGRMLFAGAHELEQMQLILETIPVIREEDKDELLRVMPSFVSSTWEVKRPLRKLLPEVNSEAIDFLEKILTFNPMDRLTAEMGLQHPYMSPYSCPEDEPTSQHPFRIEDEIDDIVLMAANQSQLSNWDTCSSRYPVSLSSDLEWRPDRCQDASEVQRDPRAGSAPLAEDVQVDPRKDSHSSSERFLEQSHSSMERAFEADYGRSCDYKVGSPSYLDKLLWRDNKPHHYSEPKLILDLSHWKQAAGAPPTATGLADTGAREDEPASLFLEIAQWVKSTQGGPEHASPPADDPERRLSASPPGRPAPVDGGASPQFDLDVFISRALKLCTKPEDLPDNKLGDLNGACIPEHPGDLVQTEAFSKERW

[10] = biological target: Glycogen synthase kinase-3 beta (Homo sapiens, UniProt P49841); assay: Inhibition of GSK3B isoform 2 in human HeLa cells lysate at 10 uM pre incubated for 15 mins followed by ATP acyl phosphate probe addition and measured after 10 mins by LC-MS/MS analysis relative to control; assay type: subcellular; conditions: time 25.0 min
Chain of Glycogen synthase kinase-3 beta (P49841 whole entry, looked up, canonical isoform): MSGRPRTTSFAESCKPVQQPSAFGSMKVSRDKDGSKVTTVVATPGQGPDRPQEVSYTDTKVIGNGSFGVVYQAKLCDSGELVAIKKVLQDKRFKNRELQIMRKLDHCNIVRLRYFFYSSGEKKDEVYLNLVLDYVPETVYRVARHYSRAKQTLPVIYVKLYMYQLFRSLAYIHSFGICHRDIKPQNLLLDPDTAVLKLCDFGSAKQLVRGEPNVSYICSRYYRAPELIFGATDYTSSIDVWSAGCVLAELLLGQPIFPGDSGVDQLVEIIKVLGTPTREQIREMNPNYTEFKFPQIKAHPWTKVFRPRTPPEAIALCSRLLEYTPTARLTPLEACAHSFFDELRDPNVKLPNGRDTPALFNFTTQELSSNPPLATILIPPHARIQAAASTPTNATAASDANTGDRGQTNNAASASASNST

[11] = biological target: Cyclin-dependent kinase 2 (Homo sapiens, UniProt P24941); assay: Inhibition of CDK2 in human HeLa cells lysate at 50 uM pre incubated for 15 mins followed by ADP acyl phosphate probe addition and measured after 10 mins by LC-MS/MS analysis relative to control; assay type: subcellular; conditions: time 25.0 min
Procedure, shortened: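 KiNativ profiling in HeLa lysate (5 mg/mL total protein). Lysate incubated 15 min with inhibitor at 50, 10, 2, 0.8 or 0 μM. ATP or ADP acylphosphate probe then added (5 μM final) and reacted 10 min. Reaction stopped with urea and analysed by targeted MS, using up to four fragment ions per kinase peptide-probe conjugate. % inhibition taken against untreated lysate. Run in duplicate.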

[12] = biological target: Mitogen-activated protein kinase 7 (Mus musculus) (UniProt Q9WVS8); assay: Inhibition of BMK1 in pml null mouse MEF cells assessed as increase in p21 protein expression at 5 uM incubated for 16 hrs by Western blot analysis; assay type: cell-based
Procedure, shortened: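 Pml+/+ or Pml−/− MEFs treated ±5 μM inhibitor for 16 h. Lysates western blotted for p21, quantified by densitometry and normalized to GAPDH, relative to untreated Pml+/+ MEF set as 1. n = 3, ±SEM.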

[13] = biological target: Serine/threonine-protein kinase Nek7 (Homo sapiens, UniProt Q8TDX7); assay: Inhibition of NEK7 in human HeLa cells lysate at 10 uM pre incubated for 15 mins followed by ADP acyl phosphate probe addition and measured after 10 mins by LC-MS/MS analysis relative to control; assay type: subcellular; conditions: time 25.0 min
HeLa = assay: Antitumor activity against human HeLa cells xenografted in NOD/SCID mouse assessed as reduction tumor growth at 50 mg/kg, ip administered on day 7 post implantation measured after 28 days; assay type: functional, organism-based; conditions: time 21.0 day
Procedure, shortened: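 HeLa cells (5×10^5, in DMEM) were injected s.c. into the right flank of 6-week-old Nod/Scid mice on day 0. Dosing was 50 mg/kg i.p. twice daily, starting on day 1, 7 or 14 and continuing to day 28; controls received carrier. 6 mice per treated group. Tumors were measured every 2–3 days.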

[14] = biological target: Mitogen-activated protein kinase kinase kinase 2 (Homo sapiens, UniProt Q9Y2U5); assay: Inhibition of MAP3K2 in human HeLa cells lysate pre incubated for 15 mins followed by ADP acyl phosphate probe addition and measured after 10 mins by LC-MS/MS analysis; assay type: subcellular
Chain of Mitogen-activated protein kinase kinase kinase 2 (Q9Y2U5 whole entry): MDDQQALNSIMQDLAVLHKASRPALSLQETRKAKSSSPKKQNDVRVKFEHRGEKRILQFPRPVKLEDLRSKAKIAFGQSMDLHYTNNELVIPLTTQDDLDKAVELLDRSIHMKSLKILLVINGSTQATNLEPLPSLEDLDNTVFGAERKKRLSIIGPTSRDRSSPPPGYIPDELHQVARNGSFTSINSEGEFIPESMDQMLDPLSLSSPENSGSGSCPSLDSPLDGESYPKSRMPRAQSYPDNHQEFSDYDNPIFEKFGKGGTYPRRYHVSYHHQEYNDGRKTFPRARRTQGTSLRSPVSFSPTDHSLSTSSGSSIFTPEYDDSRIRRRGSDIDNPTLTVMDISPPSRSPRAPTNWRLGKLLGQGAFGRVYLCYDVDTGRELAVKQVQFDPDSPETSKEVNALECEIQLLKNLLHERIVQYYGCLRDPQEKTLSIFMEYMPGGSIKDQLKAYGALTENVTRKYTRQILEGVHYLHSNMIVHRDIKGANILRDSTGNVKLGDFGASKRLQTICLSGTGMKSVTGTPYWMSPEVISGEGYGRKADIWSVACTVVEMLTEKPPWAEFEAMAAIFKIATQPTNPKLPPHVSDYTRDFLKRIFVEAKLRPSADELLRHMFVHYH

[15] = biological target: Serine/threonine-protein kinase 24 (Homo sapiens, UniProt Q9Y6E0); assay: Inhibition of MST3 in human HeLa cells lysate at 2 uM pre incubated for 15 mins followed by ATP acyl phosphate probe addition and measured after 10 mins by LC-MS/MS analysis relative to control; assay type: subcellular; conditions: time 25.0 min
[16] = biological target: T1, Mixed lineage kinase domain-like protein (Homo sapiens) (UniProt Q8NB16); assay: Inhibition of MLKL in human HeLa cells lysate at 2 uM pre incubated for 15 mins followed by ADP acyl phosphate probe addition and measured after 10 mins by LC-MS/MS analysis relative to control; assay type: subcellular; conditions: time 25.0 min
T1 sequence (whole entry): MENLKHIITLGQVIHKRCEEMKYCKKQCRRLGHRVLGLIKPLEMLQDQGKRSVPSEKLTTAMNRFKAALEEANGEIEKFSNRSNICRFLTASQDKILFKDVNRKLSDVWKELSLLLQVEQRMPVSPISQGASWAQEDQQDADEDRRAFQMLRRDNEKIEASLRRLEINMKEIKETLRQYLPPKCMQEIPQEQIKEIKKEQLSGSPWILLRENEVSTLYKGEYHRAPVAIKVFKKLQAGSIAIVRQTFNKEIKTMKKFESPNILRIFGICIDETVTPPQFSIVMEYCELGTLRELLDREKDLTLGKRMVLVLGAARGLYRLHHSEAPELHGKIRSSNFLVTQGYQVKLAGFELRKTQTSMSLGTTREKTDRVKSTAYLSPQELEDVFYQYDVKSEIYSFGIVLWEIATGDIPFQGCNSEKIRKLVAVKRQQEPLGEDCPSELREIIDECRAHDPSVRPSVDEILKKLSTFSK

CCOc1cc(N2CCC(O)CC2)ccc1Nc1ncc2c(n1)N(C)c1ccccc1C(=O)N2C
inhibition [1]: inactive | Vd [2]: 3.4 L/kg | Tmax [3]: 30 min | IC50 [4]: > 50 µM | inhibition [5]: -3.4% | Activity (Lewis lung carcinoma): Active | inhibition [6]: 6.5% | IC50 [7]: > 50 µM | IC50 [8]: > 50 µM | inhibition [9]: 28.7% | inhibition [10]: -7.8% | inhibition [11]: -3.2% | inhibition [12]: inactive | inhibition [13]: -7.9% | Activity (HeLa): Active | IC50 [14]: > 50 µM | inhibition [15]: -3.8% | inhibition [16]: 35.6%
